According to ChEMBL document CHEMBL5143539, “Synthesis and evaluation of dual-action kanglemycin-fluoroquinolone hybrid antibiotics” (Bioorg Med Chem Lett, 2022):
≈ marks a conversion by molar mass, not a printed value.

Columns and labels:
Staphylococcus aureus [1] = assay: Antibacterial activity against wild type Staphylococcus aureus assessed as inhibition of bacterial growth; format: functional
Staphylococcus aureus [2] = assay: Antibacterial activity against Staphylococcus aureus harboring RpoBH481Y/ParCS80F/GyrAS84L triple mutant assessed as inhibition of bacterial growth; format: functional
Escherichia coli = assay: Antibacterial activity against Escherichia coli assessed as inhibition of bacterial growth; format: functional
Summary of the method: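 Run in duplicate, with the same result obtained in each trial.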

Staphylococcus aureus [3] = assay: Antibacterial activity against rifampicin resistant Staphylococcus aureus harboring RpoBH481Y mutant assessed as inhibition of bacterial growth; format: functional
Staphylococcus aureus [4] = assay: Antibacterial activity against ciprofloxacin resistant Staphylococcus aureus harboring ParCS80F and GyrAS84L double mutant assessed as inhibition of bacterial growth; format: functional
HEK293 = assay: Cytotoxicity against HEK293 cells; format: toxicity, cell-based, Homo sapiens

SMILES	MIC (Staphylococcus aureus [1]) [µg/mL]	MIC (Staphylococcus aureus [2]) [µg/mL]	MIC (Escherichia coli) [µg/mL]	MIC (Staphylococcus aureus [3]) [µg/mL]	MIC (Staphylococcus aureus [4]) [µg/mL]	IC50 (HEK293) [µg/mL]
CC(=O)O[C@H]1[C@H](C)[C@H](O)[C@H](C)[C@@H](O)[C@@H](C(C)OC(=O)C(C)(C)CC(=O)O)/C=C/C=C(/C)C(=O)NC2=CC(=O)c3c(c(O)c(C)c4c3C(=O)[C@@](C)(O/C=C/[C@H](O[C@H]3C[C@@H]5OCO[C@@H]5[C@@H](C)O3)[C@H]1C)O4)C2=O (some centres undefined)	0.25 (≈ 0.255 µM)	> 64	> 64	> 64	0.25 (≈ 0.255 µM)	
CC(=O)O[C@H]1[C@H](C)[C@H](O)[C@H](C)[C@@H](O)[C@@H](C(C)OC(=O)C(C)(C)CC(=O)N[C@@H]2CCCCN(c3c(F)cc4c(=O)c(C(=O)O)cn(C5CC5)c4c3Cl)C2)/C=C/C=C(/C)C(=O)NC2=CC(=O)c3c(c(O)c(C)c4c3C(=O)[C@@](C)(O/C=C/[C@H](O[C@H]3C[C@@H]5OCO[C@@H]5[C@@H](C)O3)[C@H]1C)O4)C2=O (some centres undefined)	16 (≈ 11.8 µM)	> 64	> 64	16 (≈ 11.8 µM)	16 (≈ 11.8 µM)	> 64
CC(=O)O[C@H]1[C@H](C)[C@H](O)[C@H](C)[C@@H](O)[C@@H](C(C)OC(=O)C(C)(C)CC(=O)O)/C=C/C=C(/C)C(=O)Nc2c3oc4cc(NC5(c6c(F)cc7c(=O)c(C(=O)O)cn8c7c6OC[C@@H]8C)CC5)cc(O)c4nc-3c3c4c(c(C)c(O)c3c2=O)O[C@](C)(O/C=C/[C@H](O[C@H]2C[C@@H]3OCO[C@@H]3[C@@H](C)O2)[C@H]1C)C4=O (some centres undefined)	8 (≈ 5.7 µM)	> 64	4 (≈ 2.85 µM)	32 (≈ 22.8 µM)	8 (≈ 5.7 µM)	> 64
CC(=O)O[C@H]1[C@H](C)[C@H](O)[C@H](C)[C@@H](O)[C@@H](C(C)OC(=O)C(C)(C)CC(=O)NC2(c3c(F)cc4c(=O)c(C(=O)O)cn5c4c3OC[C@@H]5C)CC2)/C=C/C=C(/C)C(=O)NC2=CC(=O)c3c(c(O)c(C)c4c3C(=O)[C@@](C)(O/C=C/[C@H](O[C@H]3C[C@@H]5OCO[C@@H]5[C@@H](C)O3)[C@H]1C)O4)C2=O (some centres undefined)	8 (≈ 6.24 µM)	> 64	> 64	> 64	8 (≈ 6.24 µM)	> 64
COc1c(N2CCN(C(=O)CC(C)(C)C(=O)OC(C)[C@H]3/C=C/C=C(/C)C(=O)NC4=CC(=O)c5c(c(O)c(C)c6c5C(=O)[C@@](C)(O/C=C/[C@H](O[C@H]5C[C@@H]7OCO[C@@H]7[C@@H](C)O5)[C@@H](C)[C@@H](OC(C)=O)[C@H](C)[C@H](O)[C@H](C)[C@H]3O)O6)C4=O)C(C)C2)c(F)cc2c(=O)c(C(=O)O)cn(C3CC3)c12 (some centres undefined)	64 (≈ 47.8 µM)	> 64	> 64	> 64	32 (≈ 23.9 µM)	21 (≈ 15.7 µM)
CC(=O)O[C@H]1[C@H](C)[C@H](O)[C@H](C)[C@@H](O)[C@@H](C(C)OC(=O)C(C)(C)CC(=O)O)/C=C/C=C(/C)C(=O)Nc2c3oc4cc(N5CCN(c6cc7c(cc6F)c(=O)c(C(=O)O)cn7C6CC6)CC5)cc(O)c4nc-3c3c4c(c(C)c(O)c3c2=O)O[C@](C)(O/C=C/[C@H](O[C@H]2C[C@@H]3OCO[C@@H]3[C@@H](C)O2)[C@H]1C)C4=O (some centres undefined)	0.5 (≈ 0.353 µM)	> 64	8 (≈ 5.65 µM)	32 (≈ 22.6 µM)	0.5 (≈ 0.353 µM)	> 64
CC(=O)O[C@H]1[C@H](C)[C@H](O)[C@H](C)[C@@H](O)[C@@H](C(C)OC(=O)C(C)(C)CC(=O)N2Cc3cc(-c4ccc5c(=O)c(C(=O)O)cn(C6CC6)c5c4OC(F)F)ccc3[C@H]2C)/C=C/C=C(/C)C(=O)NC2=CC(=O)c3c(c(O)c(C)c4c3C(=O)[C@@](C)(O/C=C/[C@H](O[C@H]3C[C@@H]5OCO[C@@H]5[C@@H](C)O3)[C@H]1C)O4)C2=O (some centres undefined)	8 (≈ 5.75 µM)	> 64	> 64	16 (≈ 11.5 µM)	8 (≈ 5.75 µM)	19 (≈ 13.7 µM)
CC(=O)O[C@H]1[C@H](C)[C@H](O)[C@H](C)[C@@H](O)[C@@H](C(C)OC(=O)C(C)(C)CC(=O)N[C@H]2[C@@H]3CN(c4nc5c(cc4F)c(=O)c(C(=O)O)cn5-c4ccc(F)cc4F)C[C@@H]32)/C=C/C=C(/C)C(=O)NC2=CC(=O)c3c(c(O)c(C)c4c3C(=O)[C@@](C)(O/C=C/[C@H](O[C@H]3C[C@@H]5OCO[C@@H]5[C@@H](C)O3)[C@H]1C)O4)C2=O (some centres undefined)	8 (≈ 5.8 µM)	> 64	> 64	16 (≈ 11.6 µM)	8 (≈ 5.8 µM)	> 64
CC(=O)O[C@H]1[C@H](C)[C@H](O)[C@H](C)[C@@H](O)[C@@H](C(C)OC(=O)C(C)(C)CC(=O)N2CCN(c3cc4c(cc3F)c(=O)c(C(=O)O)cn4C3CC3)CC2)/C=C/C=C(/C)C(=O)NC2=CC(=O)c3c(c(O)c(C)c4c3C(=O)[C@@](C)(O/C=C/[C@H](O[C@H]3C[C@@H]5OCO[C@@H]5[C@@H](C)O3)[C@H]1C)O4)C2=O (some centres undefined)	16 (≈ 12.4 µM)	> 64	> 64	> 64	32 (≈ 24.7 µM)	23 (≈ 17.8 µM)
COc1c(N2CCCC(N(C)c3cc(O)c4nc5c6c7c8c(C)c(O)c6c(=O)c(c-5oc4c3)NC(=O)/C(C)=C\C=C\[C@H](C(C)OC(=O)C(C)(C)CC(=O)O)[C@H](O)[C@@H](C)[C@@H](O)[C@@H](C)[C@H](OC(C)=O)[C@H](C)[C@@H](O[C@H]3C[C@@H]4OCO[C@@H]4[C@@H](C)O3)/C=C/O[C@@](C)(O8)C7=O)C2)c(F)cc2c(=O)c(C(=O)O)cn(C3CC3)c12 (some centres undefined)	8 (≈ 5.43 µM)	> 64	64 (≈ 43.4 µM)	16 (≈ 10.9 µM)	16 (≈ 10.9 µM)	36 (≈ 24.4 µM)
COc1c(N2C[C@@H]3CCCN(C(=O)CC(C)(C)C(=O)OC(C)[C@H]4/C=C/C=C(/C)C(=O)NC5=CC(=O)c6c(c(O)c(C)c7c6C(=O)[C@@](C)(O/C=C/[C@H](O[C@H]6C[C@@H]8OCO[C@@H]8[C@@H](C)O6)[C@@H](C)[C@@H](OC(C)=O)[C@H](C)[C@H](O)[C@H](C)[C@H]4O)O7)C5=O)[C@@H]3C2)c(F)cc2c(=O)c(C(=O)O)cn(C3CC3)c12 (some centres undefined)	32 (≈ 23.4 µM)	> 64	> 64	> 64	32 (≈ 23.4 µM)	28 (≈ 20.5 µM)
CC(=O)O[C@H]1[C@H](C)[C@H](O)[C@H](C)[C@@H](O)[C@@H](C(C)OC(=O)C(C)(C)CC(=O)O)/C=C/C=C(/C)C(=O)Nc2c3oc4cc(N5Cc6cc(-c7ccc8c(=O)c(C(=O)O)cn(C9CC9)c8c7OC(F)F)ccc6[C@H]5C)cc(O)c4nc-3c3c4c(c(C)c(O)c3c2=O)O[C@](C)(O/C=C/[C@H](O[C@H]2C[C@@H]3OCO[C@@H]3[C@@H](C)O2)[C@H]1C)C4=O (some centres undefined)	1 (≈ 0.662 µM)	> 64	16 (≈ 10.6 µM)	2 (≈ 1.32 µM)	1 (≈ 0.662 µM)	> 64
COc1c(N2CCCC(N(C)C(=O)CC(C)(C)C(=O)OC(C)[C@H]3/C=C/C=C(/C)C(=O)NC4=CC(=O)c5c(c(O)c(C)c6c5C(=O)[C@@](C)(O/C=C/[C@H](O[C@H]5C[C@@H]7OCO[C@@H]7[C@@H](C)O5)[C@@H](C)[C@@H](OC(C)=O)[C@H](C)[C@H](O)[C@H](C)[C@H]3O)O6)C4=O)C2)c(F)cc2c(=O)c(C(=O)O)cn(C3CC3)c12 (some centres undefined)	32 (≈ 23.6 µM)	> 64	> 64	> 64	16 (≈ 11.8 µM)	23 (≈ 17 µM)
CO/N=C1\CN(c2nc3c(cc2F)c(=O)c(C(=O)O)cn3C2CC2)CC1CNC(=O)CC(C)(C)C(=O)OC(C)[C@H]1/C=C/C=C(/C)C(=O)NC2=CC(=O)c3c(c(O)c(C)c4c3C(=O)[C@@](C)(O/C=C/[C@H](O[C@H]3C[C@@H]5OCO[C@@H]5[C@@H](C)O3)[C@@H](C)[C@@H](OC(C)=O)[C@H](C)[C@H](O)[C@H](C)[C@H]1O)O4)C2=O (some centres undefined)	16 (≈ 11.8 µM)	> 64	> 64	> 64	8 (≈ 5.91 µM)	> 64
CNC1CCCN(c2c(F)cc3c(=O)c(C(=O)O)cn(C4CC4)c3c2OC)C1 (centres undefined) [BALOFLOXACIN]	0.13 (≈ 0.334 µM)	4 (≈ 10.3 µM)	0.5 (≈ 1.28 µM)	0.13 (≈ 0.334 µM)	4 (≈ 10.3 µM)	
N[C@@H]1CCCCN(c2c(F)cc3c(=O)c(C(=O)O)cn(C4CC4)c3c2Cl)C1 [BESIFLOXACIN]	0.031 (≈ 0.0787 µM)	0.5 (≈ 1.27 µM)	0.25 (≈ 0.635 µM)	0.031 (≈ 0.0787 µM)	0.5 (≈ 1.27 µM)	
O=C(O)c1cn(C2CC2)c2cc(N3CCNCC3)c(F)cc2c1=O [CIPROFLOXACIN]	0.25 (≈ 0.754 µM)			0.25 (≈ 0.754 µM)	32 (≈ 96.6 µM)	
C[C@H]1NCc2cc(-c3ccc4c(=O)c(C(=O)O)cn(C5CC5)c4c3OC(F)F)ccc21 [GARENOXACIN]	0.016 (≈ 0.0375 µM)	0.5 (≈ 1.17 µM)	0.016 (≈ 0.0375 µM)	0.016 (≈ 0.0375 µM)	0.5 (≈ 1.17 µM)	
COc1c(N2CCNC(C)C2)c(F)cc2c(=O)c(C(=O)O)cn(C3CC3)c12 (centres undefined) [GATIFLOXACIN]	0.063 (≈ 0.168 µM)	2 (≈ 5.33 µM)	0.016 (≈ 0.0426 µM)	0.063 (≈ 0.168 µM)	2 (≈ 5.33 µM)	
CO/N=C1\CN(c2nc3c(cc2F)c(=O)c(C(=O)O)cn3C2CC2)CC1CN (centres undefined) [GEMIFLOXACIN]	0.016 (≈ 0.0411 µM)	1 (≈ 2.57 µM)	0.0078 (≈ 0.02 µM)	0.016 (≈ 0.0411 µM)	1 (≈ 2.57 µM)	
COc1c(N2C[C@@H]3CCCN[C@@H]3C2)c(F)cc2c(=O)c(C(=O)O)cn(C3CC3)c12 [MOXIFLOXACIN]	0.016 (≈ 0.0399 µM)		0.031 (≈ 0.0772 µM)	0.016 (≈ 0.0399 µM)		
C[C@H]1COc2c(C3(N)CC3)c(F)cc3c(=O)c(C(=O)O)cn1c23 [PAZUFLOXACIN]	0.13 (≈ 0.408 µM)	4 (≈ 12.6 µM)	0.016 (≈ 0.0503 µM)	0.13 (≈ 0.408 µM)	4 (≈ 12.6 µM)	
N[C@@H]1[C@H]2CN(c3nc4c(cc3F)c(=O)c(C(=O)O)cn4-c3ccc(F)cc3F)C[C@@H]12 [TROVAFLOXACIN]	0.0078 (≈ 0.0187 µM)	1 (≈ 2.4 µM)	0.0078 (≈ 0.0187 µM)	0.016 (≈ 0.0384 µM)	1 (≈ 2.4 µM)	
